# Results published in ChEMBL document CHEMBL1125150, “Arabinofuranosylpyrrolo[2,3-d]pyrimidines as potential agents for human cytomegalovirus infections” (J Med Chem, 1990).
# Legend:
# [1] = Tested in vitro for cytotoxicity against the monkey kidney cells (BSC-1 cells).; assay type: functional, cell-based; details: Cercopithecidae
# How it was run: (§1)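 Uninfected HFF or BSC-1 cells in the plaque-reduction plates were scored visually at 35- and 60-fold magnification on a 0 to 4+ scale on the staining day. IC50 was taken by regression against log concentration.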
# [2] = test system: Human betaherpesvirus 5; assay: Tested in vitro for antiviral activity against human cytomegalovirus (HCMV) in plaque reduction assay.; assay type: functional, organism-based
# How it was run: (§2)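 HCMV Towne strain (plaque-purified P0) was used on HFF monolayers. The inoculum held about 50 PFU, and compounds were dissolved in the overlay medium. Plaques were enumerated. IC50 came from linear regression of percent inhibition against log concentration. Acyclovir or ganciclovir served as positive control, and a set was rejected if the control deviated >1.5 SD from its mean.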
# [3] = test system: HFF; assay: Tested in vitro for cytotoxicity against the normal human diploid cells (HFF cells).; assay type: functional, cell-based; how it was run: as §1
# [4] = test system: Human alphaherpesvirus 1; assay: Tested in vitro for antiviral activity against HSV-1 in plaque reduction assay.; assay type: functional, organism-based
# How it was run: (§3)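 Plaque reduction used HSV-1 strain S-148 on BSC-1 (African green monkey kidney) monolayers. The inoculum held about 100 PFU, and compounds were dissolved in the overlay medium. IC50 was regressed from percent inhibition against log concentration. Acyclovir or ganciclovir positive controls were run, with sets rejected if the control deviated >1.5 SD from its mean.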
# [5] = test system: L1210; assay: Tested in vitro for antiproliferative activity against growth rate of L1210 cells.(delayed growth inhibition); assay type: functional, Mus musculus; set-up: concentration or dose not given beside the values
# How it was run: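 L1210 cells were grown in static suspension in Fischer's medium with drug for 4 days. Growth rate was the control-to-treated ratio of population doubling times. For delayed inhibition it was taken over 48–96 h, when control doubling time averaged 22 h. IC50 is the concentration halving growth rate relative to control.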
# [6] = Tested in vitro for cytotoxicity against the human neoplastic cell line (KB cells).; assay type: functional, cell-based
# How it was run: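 KB cells were grown in MEM(H) with 10% calf serum. Incorporation of radiolabelled precursors into DNA, RNA and protein was measured. Separate IC50s came from regression against log concentration and the three were averaged. Values are averages of two to five experiments.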
# [7] = test system: L1210; assay: Tested in vitro for antiproliferative activity against growth rate of L1210 cells.; assay type: functional, Mus musculus
# How it was run: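 L1210 cells were grown in static suspension in Fischer's medium with a range of compound concentrations, and growth rate was followed over 4 days. Growth rate was the control-to-treated ratio of population doubling times. It was scored separately for 0–48 h and 48–96 h, and the lower value was kept. IC50 was the concentration giving 50% of the control growth rate.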
# [8] = test system: Human alphaherpesvirus 1; assay: Tested for activity against the monkey kidney herpes simplex virus-1 (HSV-1) cell lines; assay type: functional, organism-based; how it was run: as §3
# [9] = test system: Mus musculus; assay: Tested for effect on the mortality of mice inoculated with MCMV at 5.6 mg/kg at 48 hr; assay type: functional
# How it was run: (§4)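 Female Swiss Webster mice, 3 weeks old, were infected ip with 2 × 10⁵ PFU of MCMV Smith strain. Groups of 15 received drug ip twice daily for 5 days, starting at the stated hour after inoculation. Mice were watched daily for 21 days, and final mortality and mean day of death were scored. Fisher exact test (mortality) and Mann-Whitney U test (mean day of death) were used against placebo. Uninfected drug-toxicity controls were 10 mice.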
# [10] = test system: Mus musculus; assay: Tested for effect on the mortality of mice inoculated with MCMV at 16.7 mg/kg at 24 hr; assay type: functional; how it was run: as §4
# [11] = test system: Human alphaherpesvirus 1; assay: Tested for visual cytotoxicity against rabbit kidney herpes simplex virus-1 (HSV-1) cell lines; assay type: functional, organism-based
# [12] = test system: Mus musculus; assay: Tested for effect on the mortality of mice inoculated with MCMV at 50 mg/kg at 12 hr; assay type: functional; how it was run: as §4
# [13] = test system: Human betaherpesvirus 5; assay: Tested for visual cytotoxicity against the human cytomegalovirus (HCMV) cell lines in human foreskin fibroblasts; assay type: functional, organism-based; how it was run: as §1
# [14] = test system: Murid betaherpesvirus 1; assay: Tested for visual cytotoxicity against the mouse cytomegalovirus (MCMV) in mouse embryo fibroblasts; assay type: functional, organism-based
# [15] = test system: Human alphaherpesvirus 1; assay: Tested for visual cytotoxicity against monkey kidney herpes simplex virus-1 (HSV-1) cell lines; assay type: functional, organism-based; how it was run: as §1
# [16] = test system: Mus musculus; assay: Tested for effect on the mortality of mice inoculated with MCMV at 5.6 mg/kg at 24 hr; assay type: functional; how it was run: as §4
# [17] = test system: Human alphaherpesvirus 2; assay: Tested for activity against the human foreskin fibroblasts herpes simplex virus-2 (HSV-2) cell lines; assay type: functional, organism-based
# How it was run: (§5)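 Plaque reduction used HSV-2 (MS strain) in HFF cells and HSV-1 (E-377 strain) in primary rabbit kidney cells. Monolayers got 20–50 PFU for 1 h at 37 °C, then an agarose overlay holding serial 5-fold drug dilutions in MEM(E). Neutral red staining on day 3 preceded plaque counts against untreated controls. Values average two or more experiments.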
# [18] = test system: Mus musculus; assay: Tested for effect on the mortality of mice inoculated with MCMV at 16.7 mg/kg at 48 hr; assay type: functional; how it was run: as §4
# [19] = test system: Human alphaherpesvirus 1; assay: Tested for activity against the rabbit kidney herpes simplex virus-1 (HSV-1) cell lines; assay type: functional, organism-based; how it was run: as §5
# [20] = test system: Mus musculus; assay: Tested for effect on the mortality of mice inoculated with MCMV at 16.7 mg/kg at 12 hr; assay type: functional; how it was run: as §4
# [21] = test system: Mus musculus; assay: Tested for effect on the mortality of mice inoculated with MCMV at 50 mg/kg at 48 hr; assay type: functional; how it was run: as §4
# [22] = test system: Human betaherpesvirus 5; assay: Tested for activity against human cytomegalovirus (HCMV) in human foreskin fibroblasts cell lines using plaque assay; assay type: functional, organism-based; details: Human betaherpesvirus 5, Fibroblast; how it was run: as §2
# [23] = test system: Human betaherpesvirus 5; assay: Tested in vitro for antiviral activity against human cytomegalovirus (HCMV) in yield reduction assay.; assay type: functional
# [24] = test system: Murid betaherpesvirus 1; assay: Tested for activity against mouse cytomegalovirus (MCMV) in mouse embryo fibroblasts using plaque assay; assay type: functional, organism-based
# How it was run: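 MCMV Smith strain was plated on primary mouse embryo fibroblasts at 20–50 PFU per monolayer, with 1 h at 37 °C. Serial 5-fold drug dilutions in twice-concentrated MEM(E) were mixed with 1% agarose as overlay. A further drug-free overlay was added on day 4. Cultures were stained with neutral red on day 7 and plaques counted against untreated controls. Values average two or more experiments.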
# [25] = test system: Mus musculus; assay: Tested for effect on the mortality of mice inoculated with MCMV at 5.6 mg/kg at 12 hr; assay type: functional; how it was run: as §4
# [26] = test system: Mus musculus; assay: Tested for effect on the mortality of mice inoculated with MCMV at 50 mg/kg at 24 hr; assay type: functional; how it was run: as §4
# [27] = test system: Human alphaherpesvirus 2; assay: Tested for visual cytotoxicity against the human foreskin fibroblasts herpes simplex virus-2 (HSV-2) cell lines; assay type: functional, organism-based
# [28] = test system: Human alphaherpesvirus 1; assay: Tested in vitro for antiviral activity against HSV-1 in yield reduction assay.; assay type: functional
# [29] = Human betaherpesvirus 5, read-out: IC90
smiles,measurement,setting,value
NC(=O)c1cn([C@@H]2O[C@H](CO)[C@@H](O)[C@@H]2Cl)c2ncnc(N)c12,IC50,[1],> 100 µM
same,IC50,[2],> 100 µM
same,IC50,[3],> 100 µM
same,IC50,[4],> 100 µM
same,Control,[5],73%
NC(=O)c1cn([C@@H]2O[C@H](CO)[C@@H](O)[C@@H]2N)c2ncnc(N)c12,IC50,[1],> 100 µM
same,IC50,[2],> 100 µM
same,IC50,[3],> 100 µM
same,IC50,[6],> 100 µM
same,IC50,[4],> 100 µM
same,Control,[5],46%
NC(=O)c1cn([C@@H]2O[C@H](CO)[C@@H](O)[C@@H]2I)c2ncnc(N)c12,IC50,[1],> 100 µM
same,IC50,[2],> 100 µM
same,IC50,[3],100 µM
same,IC50,[4],> 100 µM
same,Control,[5],38%
NC(=O)c1cn([C@@H]2O[C@H](CO)[C@@H](O)[C@@H]2Br)c2ncnc(N)c12,IC50,[1],> 100 µM
same,Control,[7],92%
same,IC50,[2],> 100 µM
same,IC50,[3],> 100 µM
same,IC50,[4],> 100 µM
N#Cc1cn([C@@H]2O[C@H](CO)[C@@H](O)[C@@H]2N)c2ncnc(N)c12,IC50,[1],> 100 µM
same,IC50,[8],> 100 µM
same,MDD,[9],5.6 mean day of death
same,mortality at 5.6 mg/kg,[9],100%
same,MDD,[10],4.7 mean day of death
same,mortality at 16.7 mg/kg,[10],100%
same,IC50,[11],350 µM
same,MDD,[12],4.1 mean day of death
same,mortality at 50 mg/kg,[12],73%
same,IC50,[13],> 100 µM
same,IC50,[14],> 350 µM
same,IC50,[2],14 µM
same,IC50,[15],> 100 µM
same,IC50,[3],> 100 µM
same,MDD,[16],4.6 mean day of death
same,mortality at 5.6 mg/kg,[16],93%
same,IC50,[6],105 µM
same,IC50,[17],114 µM
same,MDD,[18],4.6 mean day of death
same,mortality at 16.7 mg/kg,[18],100%
same,IC50,[19],117 µM
same,MDD,[20],4.6 mean day of death
same,mortality at 16.7 mg/kg,[20],93%
same,IC50,[4],> 100 µM
same,MDD,[21],4.9 mean day of death
same,mortality at 50 mg/kg,[21],87%
same,IC50,[22],14 µM
same,IC90,[23]; [29],110 µM
same,IC50,[24],13 µM
same,MDD,[25],4.5 mean day of death
same,mortality at 5.6 mg/kg,[25],100%
same,Control,[5],48%
same,MDD,[26],4.4 mean day of death
same,mortality at 50 mg/kg,[26],100%
same,IC50,[27],350 µM
N#Cc1cn([C@@H]2O[C@H](CO)[C@@H](O)[C@@H]2Cl)c2ncnc(N)c12,IC50,[1],> 100 µM
same,IC50,[2],21 µM
same,IC50,[3],140 µM
same,IC50,[4],> 100 µM
same,IC90,[23]; [29],75 µM
same,Control,[5],24%
N#Cc1cn([C@@H]2O[C@H](CO)[C@@H](O)[C@@H]2I)c2ncnc(N)c12,IC50,[1],> 100 µM
same,IC50,[2],40 µM
same,IC50,[3],100 µM
same,IC50,[4],> 100 µM
same,IC90,[23]; [29],20 µM
same,Control,[5],24%
[N-]=[N+]=N[C@H]1[C@H](O)[C@@H](CO)O[C@H]1n1cc(C(N)=O)c2c(N)ncnc21,IC50,[1],> 100 µM
same,IC50,[2],28 µM
same,IC50,[3],66 µM
same,IC50,[6],179 µM
same,IC50,[4],> 100 µM
same,IC90,[23]; [29],100 µM
same,Control,[5],12%
N#Cc1cn([C@@H]2O[C@H](CO)[C@@H](O)[C@@H]2N=[N+]=[N-])c2ncnc(N)c12,IC50,[1],> 100 µM
same,IC50,[2],34 µM
same,IC50,[3],55 µM
same,IC50,[6],151 µM
same,IC50,[4],> 100 µM
same,IC90,[23]; [29],37 µM
same,Control,[5],14%
N#Cc1cn([C@@H]2O[C@H](CO)[C@@H](O)[C@@H]2Br)c2ncnc(N)c12,IC50,[1],> 100 µM
same,IC50,[2],162 µM
same,IC50,[3],181 µM
same,IC50,[4],> 100 µM
same,IC90,[23]; [29],90 µM
same,Control,[5],16%
Nc1nc2c(ncn2COCCO)c(=O)[nH]1 [ACYCLOVIR],IC50,[1],> 100 µM
same,IC90,[28],7 µM
same,IC50,[3],> 100 µM
same,IC50,[6],> 100 µM
same,IC90,[23]; [29],90 µM
Nc1nc2c(ncn2COC(CO)CO)c(=O)[nH]1 [GANCICLOVIR],IC50,[1],> 100 µM
same,IC90,[28],1.2 µM
same,IC50,[2],9.2 µM
same,IC50,[3],> 100 µM
same,IC50,[6],> 100 µM
same,IC90,[23],1.8 µM
